In brackets after ≈: the same amount, converted by molar mass. Activity calls are given as the source filed them. The rule behind the calls is not given here. Non-standard residues stand in square brackets, D forms with d. Residues, ends and D or L forms follow the SMILES beside them. *: point of attachment. 2Nal = N[C@@H](Cc1ccc2ccccc2c1)C(=O)O; Mtr = COc1cc(C)c(S(=O)(=O)*)c(C)c1C; Piperidide = C1CCN(*)CC1
Experiments:
Vasopressin V1b receptor [1] = target: T1, Vasopressin V1b receptor (Homo sapiens, UniProt P47901); assay: Displacement of [3H]-AVP from human vasopressin V1B receptor expressed in CHO cells; assay type: cell-based
T1 sequence (P47901 whole entry): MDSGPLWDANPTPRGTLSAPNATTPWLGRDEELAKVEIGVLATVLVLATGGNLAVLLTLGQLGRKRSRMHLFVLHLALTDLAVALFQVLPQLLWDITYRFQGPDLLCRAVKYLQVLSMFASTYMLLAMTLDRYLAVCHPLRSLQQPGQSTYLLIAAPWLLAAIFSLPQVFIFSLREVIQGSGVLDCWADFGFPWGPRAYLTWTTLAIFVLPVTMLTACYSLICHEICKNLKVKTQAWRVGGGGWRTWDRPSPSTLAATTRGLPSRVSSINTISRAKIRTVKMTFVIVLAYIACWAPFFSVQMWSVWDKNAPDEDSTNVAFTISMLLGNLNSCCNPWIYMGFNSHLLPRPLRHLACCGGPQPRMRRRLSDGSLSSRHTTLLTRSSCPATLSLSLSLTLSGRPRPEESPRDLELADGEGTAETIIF
In short: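 Whole-cell binding in CHO cells expressing human receptor, [³H]AVP tracer, increasing compound concentrations; nonspecific binding with 10 µM lysine vasopressin. Affinity (Ki) from non-linear regression of specific binding versus concentration; mean of at least 2 independent experiments run in duplicate.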

Oxytocin receptor = target: T2, Oxytocin receptor (Homo sapiens, UniProt P30559); assay: Displacement of [3H]oxytocin from human oxytocin receptor expressed in CHO cells; assay type: cell-based
T2 sequence (P30559 whole entry): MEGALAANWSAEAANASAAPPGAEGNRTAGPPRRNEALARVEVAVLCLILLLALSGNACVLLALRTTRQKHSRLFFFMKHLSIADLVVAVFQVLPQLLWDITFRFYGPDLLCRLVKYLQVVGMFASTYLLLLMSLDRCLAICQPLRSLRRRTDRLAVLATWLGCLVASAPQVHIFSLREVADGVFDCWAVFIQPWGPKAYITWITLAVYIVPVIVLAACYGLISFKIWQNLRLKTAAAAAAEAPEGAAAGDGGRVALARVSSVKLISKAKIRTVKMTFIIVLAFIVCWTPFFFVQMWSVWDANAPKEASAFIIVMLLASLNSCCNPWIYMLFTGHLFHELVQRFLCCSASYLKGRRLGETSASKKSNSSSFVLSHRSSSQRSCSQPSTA
In short: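 Intact CHO cells expressing human receptor incubated with [³H]oxytocin plus increasing compound concentrations; 10 µM oxytocin defines nonspecific binding. Ki obtained by non-linear regression of specific binding against compound concentration; values averaged from at least 2 independent duplicate experiments.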

[2] = target: 5-hydroxytryptamine receptor 6 (Homo sapiens) (UniProt P50406); assay: Binding affinity to 5HT6 receptor
Chain of 5-hydroxytryptamine receptor 6 (Homo sapiens) (P50406 whole entry): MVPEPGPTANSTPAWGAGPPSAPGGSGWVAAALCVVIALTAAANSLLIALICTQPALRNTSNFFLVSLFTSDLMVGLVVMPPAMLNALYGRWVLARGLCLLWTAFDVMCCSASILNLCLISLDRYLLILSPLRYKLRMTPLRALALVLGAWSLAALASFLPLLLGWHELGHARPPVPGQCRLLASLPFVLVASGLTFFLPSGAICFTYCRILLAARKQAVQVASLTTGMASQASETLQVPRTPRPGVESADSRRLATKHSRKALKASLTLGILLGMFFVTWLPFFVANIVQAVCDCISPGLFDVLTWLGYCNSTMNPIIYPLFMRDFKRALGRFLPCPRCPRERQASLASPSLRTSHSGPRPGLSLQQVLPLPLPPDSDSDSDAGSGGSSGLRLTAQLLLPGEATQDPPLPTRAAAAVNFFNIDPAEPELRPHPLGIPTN

Vasopressin V1b receptor [3] = target: T1, Vasopressin V1b receptor; assay: Antagonist activity at human vasopressin V1B receptor expressed in CHO cells assessed as inhibition of AVP-induced calcium mobilisation by luciferase reporter gene assay; assay type: functional, cell-based
[4] = Solubility of the compound at pH 7.4; assay type: physicochemical; conditions: buffer
In short: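 Kinetic solubility measured at pH 7.4, reported in mg/L.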

Vasopressin V1a receptor = Vasopressin V1a receptor (Homo sapiens, UniProt P37288); assay: Displacement of [3H]-AVP from human vasopressin V1A receptor expressed in CHO cell membranes
Chain of Vasopressin V1a receptor (P37288 whole entry): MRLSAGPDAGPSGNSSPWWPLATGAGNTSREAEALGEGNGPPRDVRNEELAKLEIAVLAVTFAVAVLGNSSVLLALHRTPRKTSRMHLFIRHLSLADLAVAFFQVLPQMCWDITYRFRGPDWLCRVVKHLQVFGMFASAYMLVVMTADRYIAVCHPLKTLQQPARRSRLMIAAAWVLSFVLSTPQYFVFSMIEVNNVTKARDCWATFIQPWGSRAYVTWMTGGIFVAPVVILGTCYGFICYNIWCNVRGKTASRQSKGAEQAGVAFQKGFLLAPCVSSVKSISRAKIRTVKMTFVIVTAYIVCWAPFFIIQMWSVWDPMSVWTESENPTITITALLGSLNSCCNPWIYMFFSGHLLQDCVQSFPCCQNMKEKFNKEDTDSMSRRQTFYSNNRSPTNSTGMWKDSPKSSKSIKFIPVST
In short: (§1)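 Membranes from CHO cells expressing the human receptor incubated with [³H]AVP and increasing compound concentrations. Nonspecific binding defined with 10 µM lysine vasopressin. Specific binding plotted against compound concentration; affinity derived by non-linear regression. Mean of at least 2 independent experiments in duplicate.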

[5] = Lipophilicity, log D of the compound at pH 7.4; assay type: physicochemical; conditions: buffer
Vasopressin V2 receptor = Vasopressin V2 receptor (Homo sapiens, UniProt P30518); assay: Displacement of [3H]-AVP from human vasopressin V2 receptor expressed in CHO cell membranes; in short: as §1
Chain of Vasopressin V2 receptor (P30518 whole entry): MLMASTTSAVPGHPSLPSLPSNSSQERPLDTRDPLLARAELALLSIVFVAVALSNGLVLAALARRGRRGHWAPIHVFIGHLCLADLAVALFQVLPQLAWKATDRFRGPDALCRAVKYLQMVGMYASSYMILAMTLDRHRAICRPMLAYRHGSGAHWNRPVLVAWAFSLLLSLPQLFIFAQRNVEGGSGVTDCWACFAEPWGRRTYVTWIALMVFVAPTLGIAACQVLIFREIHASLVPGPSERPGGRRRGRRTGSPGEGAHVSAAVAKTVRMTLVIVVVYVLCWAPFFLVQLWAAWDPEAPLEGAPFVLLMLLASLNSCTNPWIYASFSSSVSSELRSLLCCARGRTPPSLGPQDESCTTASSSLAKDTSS

Structure (SMILES)	Ki (Vasopressin V1b receptor [1]) [nM]	also measured
COc1ccc(S(=O)(=O)n2c(C)c(C(=O)NCCCN3CCN(C)CC3)c3ccccc32)c(C)c1C	560	–
COc1ccc(S(=O)(=O)n2c(C)c(C(=O)N3CCCN(C)CC3)c3ccccc32)c(C)c1C	500	–
COc1ccc2c(c1)c(CC(=O)N1CCCNCC1)c(C)n2S(=O)(=O)c1ccc(OC)c(C)c1C	180	Ki (Oxytocin receptor): 320 nM
COc1ccc(S(=O)(=O)n2c(C)c(CC(=O)NCCCN3CCN(C)CC3)c3cc(F)ccc32)c(C)c1C	430	–
COc1cc(C)c(S(=O)(=O)N[C@@H](Cc2ccccc2)C(=O)NCC(=O)N2CCCCC2)c(C)c1C (Mtr-Phe-Gly-Piperidide)	> 10000	–
COc1cc(C)c(S(=O)(=O)N[C@@H](Cc2ccccc2)C(=O)N(C)CCCN2CCN(C)CC2)c(C)c1C	1000	–
COc1cc(C)c(S(=O)(=O)N[C@@H](Cc2ccccc2)C(=O)N[C@H](Cc2ccccc2)C(=O)N2CCCCC2)c(C)c1C	> 10000	–
COc1cc(C)c(S(=O)(=O)N[C@@H](Cc2ccccc2)C(=O)NCCCN2CCC(C)CC2)c(C)c1C	2500	–
COc1cc(C)c(S(=O)(=O)N[C@@H](Cc2ccccc2)C(=O)N[C@@H](Cc2ccccc2)C(=O)N2CCCCC2)c(C)c1C	630	–
COc1ccc2c(c1)c(C(=O)N1CCCNCC1)c(C)n2S(=O)(=O)c1ccc(OC)c(C)c1C	190	Ki (Oxytocin receptor): > 10000 nM; IC50 (Vasopressin V1b receptor [3]): 371 nM; solubility [4]: 72 µg/mL (≈ 148 µM); Ki (Vasopressin V1a receptor): > 10000 nM; logD [5]: 2; Ki (Vasopressin V2 receptor): > 10000 nM

Second part, led by results:

Ki (Vasopressin V1b receptor [1]) [nM]	Structure (SMILES)	also measured
310	COc1ccc(S(=O)(=O)n2c(C)c(C(=O)N3CCCNCC3)c3cc(F)ccc32)c(C)c1C	–
3200	COc1cc(C)c(S(=O)(=O)N[C@@H](Cc2ccccc2)C(=O)N2CCCN(C)CC2)c(C)c1C	–
260	COc1ccc(S(=O)(=O)n2c(C)c(CC(=O)N(C)CCc3ccccn3)c3cc(F)ccc32)c(C)c1C	–
10000	COc1cc(C)c(S(=O)(=O)N[C@@H](Cc2ccccc2)C(=O)NCCCN2CCOCC2)c(C)c1C	–
500	COc1cc(C)c(S(=O)(=O)N[C@@H](Cc2ccccc2)C(=O)NCCN2CCN(C)CC2)c(C)c1C	–
63	COc1cc(C)c(S(=O)(=O)N[C@@H](Cc2ccccc2)C(=O)NC(Cc2ccc3c(N)nccc3c2)C(=O)N2CCCCC2)c(C)c1C (some centres undefined)	–
250	COc1cc(C)c(S(=O)(=O)N[C@@H](Cc2ccccc2)C(=O)NCCCN2CCN(C)CC2)c(C)c1C	–
790	COc1ccc(S(=O)(=O)n2c(C)c(C(=O)N3CCCNCC3)c3cc(C)ccc32)c(C)c1C	–
> 10000	COc1cc(C)c(S(=O)(=O)N[C@@H](Cc2ccccc2)C(=O)N[C@@H](Cc2ccc3ccccc3c2)C(=O)N2CCCCC2)c(C)c1C (Mtr-Phe-[2Nal]-Piperidide)	–
2000	COc1cc(C)c(S(=O)(=O)N[C@@H](Cc2ccccc2)C(=O)NCCCN(C)C)c(C)c1C	–
1200	COc1ccc(S(=O)(=O)N2CC(C(=O)NCCCN3CCN(C)CC3)c3ccccc32)c(C)c1C (centres undefined)	Activity [2]: Active
